Only a selection was taken, and hits are over-represented in it overall.
YB-1 expr inh = inhibitors of YB-1 gene expression, primary screen, cell-based, fluorescence; U2OS, qRT-PCR YB-1 vs CDIP delta delta Cp, 16 h; stronger effect = higher value; zero = DMSO, each unit about twofold; AID 434959, 2010; delta delta Cp (YB-1 minus CDIP) (no concentration beside the values); 0.37% of 30,000 active;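 active = delta delta Cp rounded down to an integer at or above 3, about 3 SD of DMSO wells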;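 also: higher means less YB-1 transcript or more CDIP transcript relative to DMSO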
T cruzi HTS = inhibitors of intracellular Trypanosoma cruzi, primary screen, cell-based, plate reader, single point, set 2; activity score (inhibition), % at 5.01 µM; 4.9% of 22,000 active; intracellular Trypanosoma cruzi in host cells; AID 651903, 2012; in the data active = activity score above about 55%; inconclusive = no clear call, values can overlap the other calls;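 also: parasites and compound incubated about four days before reading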
INS-1E ATP HTS = protection of INS-1E cells from cytokine death, primary screen, ATP luminescence, single point; INS-1E cytokine-induced death, 48 h; normalised: neutral wells 0, positive control 100; protection from cytokine-induced ATP loss, % at 10 µM; 0.1% of 20,000 active;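 active = mean replicate protection from cytokine-induced ATP loss at least 50% and at least 75% of replicates each reaching 50%; inconclusive = meets only one of the two criteria, mean or replicate share; inactive = fails both the mean and replicate share criteria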
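assay system = INS-1E rat insulinoma cells | amount = 8000 cells per well | medium = phenol-red-free RPMI with 5% fetal bovine serum | doses = one compound concentration, pin transfer | timing = 48 h cytokine plus compound treatment, 10 min reagent incubation | also added = IL-1β, TNF-α and IFN-γ cytokine mix | signal = CellTiter-Glo luminescence measuring cellular ATP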
Large screens that a line does not name were inactive.

C[C@H](CO)N1C[C@H](C)[C@H](CN(C)Cc2ccc(Cl)c(Cl)c2)Oc2ccc(NS(=O)(=O)c3ccc(F)cc3)cc2C1=O	none
C[C@@H]1CN([C@H](C)CO)C(=O)CCCn2nncc2CO[C@@H]1CN(C)S(=O)(=O)c1ccc(Oc2ccccc2)cc1	none
C[C@H](CO)N1C[C@H](C)[C@H](CN(C)Cc2ccc(C(=O)O)cc2)Oc2c(NC(=O)c3cnccn3)cccc2C1=O	none
S=c1[nH]n(-c2ccc(Cl)cc2)c(=S)s1	YB-1 expr inh 5 (no result: T cruzi HTS, INS-1E ATP HTS)
Cc1ccc(S(=O)(=O)Nc2ccc3c(c2)C(=O)N([C@H](C)CO)C[C@H](C)[C@@H](CN(C)Cc2ccc(Cl)c(Cl)c2)OCCCC[C@@H](C)O3)cc1	T cruzi HTS inconclusive
O=C(N1CCOCC1)[C@@]1(Cc2ccccc2)N=C(c2ccc(OCCCO)cc2)O[C@H]1c1ccccc1	none (no result: T cruzi HTS, INS-1E ATP HTS)
C[C@@H]1CCCCO[C@@H](CN(C)Cc2ccc(C(F)(F)F)cc2)[C@@H](C)CN([C@H](C)CO)C(=O)c2cc(NS(=O)(=O)c3ccccc3)ccc2O1	none
C[C@H]1CN([C@@H](C)CO)C(=O)Cc2cc(NC(=O)CCCCCC(=O)Nc3ccccc3N)ccc2O[C@@H]1CN(C)C(=O)Nc1ccc(F)cc1	none
C[C@@H]1CN([C@@H](C)CO)C(=O)c2cc(NS(=O)(=O)c3ccc(Cl)cc3)ccc2O[C@@H]1CN(C)Cc1ccc(Cl)c(Cl)c1	T cruzi HTS 58
C[C@@H]1CCCCO[C@@H](CN(C)Cc2ccc(C(F)(F)F)cc2)[C@@H](C)CN([C@H](C)CO)C(=O)c2cc(NS(=O)(=O)c3ccc(F)cc3)ccc2O1	T cruzi HTS 64
Cc1noc(C)c1NC(=O)Nc1cccc2c1O[C@@H](CN(C)S(=O)(=O)c1ccccc1)[C@@H](C)CN([C@@H](C)CO)C2=O	none
C[C@@H]1CCCCO[C@@H](CN(C)Cc2ccc(Cl)c(Cl)c2)[C@@H](C)CN([C@H](C)CO)C(=O)c2cc(NS(=O)(=O)c3ccc(F)cc3)ccc2O1	T cruzi HTS 56
C[C@H]1CN([C@@H](C)CO)C(=O)Cc2cc(NC(=O)Nc3cccc4ccccc34)ccc2O[C@H]1CN(C)CC1CCCCC1	T cruzi HTS 62
C[C@H](CO)N1C[C@H](C)[C@H](CN(C)Cc2ccc3c(c2)OCO3)Oc2ccc(NC(=O)Nc3ccc4c(c3)OCO4)cc2CC1=O	none
C[C@H]1CN([C@@H](C)CO)C(=O)Cc2cc(NC(=O)Nc3ccc(C(F)(F)F)cc3)ccc2O[C@@H]1CN(C)S(=O)(=O)c1ccccc1	none
COc1ccc(NC(=O)Nc2ccc3c(c2)CC(=O)N([C@@H](C)CO)C[C@H](C)[C@H](CN(C)Cc2ccc(C(=O)Nc4ccccc4N)cc2)O3)cc1	none
C/C(=C/CCC(CO)C1CCC2(C)C3CCC4C(C)(C)C(OC5OC(CO)C(O)C(O)C5O)CC(O)C45CC35CCC12C)COC1OC(CO)C(O)C(O)C1O (centres undefined)	none (no result: T cruzi HTS, INS-1E ATP HTS)
Cc1noc(C)c1NC(=O)Nc1ccc2c(c1)C(=O)N([C@H](C)CO)C[C@@H](C)[C@H](CN(C)C(=O)NC1CCCCC1)O2	none
C[C@@H]1CN([C@H](C)CO)C(=O)Cc2cc(NC(=O)Nc3ccc(C(F)(F)F)cc3)ccc2O[C@@H]1CN(C)Cc1ccc(Oc2ccccc2)cc1	T cruzi HTS 80
C[C@@H]1CCCCO[C@@H](CN(C)S(=O)(=O)c2ccc(F)cc2)[C@@H](C)CN([C@H](C)CO)C(=O)c2cc(NC(=O)CCC(F)(F)F)ccc2O1	none
C[C@@H]1CCCCO[C@H](CN(C)Cc2ccc(Cl)c(Cl)c2)[C@@H](C)CN([C@H](C)CO)C(=O)c2cc(NS(=O)(=O)c3cccs3)ccc2O1	none
C[C@H]1CN([C@@H](C)CO)C(=O)Cc2cc(NC(=O)Nc3cccc4ccccc34)ccc2O[C@@H]1CN(C)CC1CC1	none
C[C@@H]1CCCCO[C@H](CN(C)Cc2ccc(Cl)c(Cl)c2)[C@@H](C)CN([C@H](C)CO)C(=O)c2cc(NC(=O)c3ccccc3)ccc2O1	none
C[C@@H]1CN([C@H](C)CO)C(=O)Cc2cc(N(C)C)ccc2O[C@@H]1CN(C)Cc1ccc(Oc2ccccc2)cc1	none
COc1ccc(S(=O)(=O)Nc2ccc3c(c2)C(=O)N([C@H](C)CO)C[C@@H](C)[C@H](CN(C)Cc2ccc(Oc4ccccc4)cc2)O3)cc1	none
COc1cc(/C=C/C=N/NC(=O)c2cccc(C(=O)NO)c2)ccc1O	none
Cc1cc(C(F)(F)F)c2c(n1)sc1c(=O)[nH]c(C)nc12	none (no result: T cruzi HTS, INS-1E ATP HTS)
CNC[C@@H]1Oc2ccc(NS(=O)(=O)c3c(C)noc3C)cc2C(=O)N([C@H](C)CO)C[C@H]1C	none
O=C(N/N=C/c1ccc(O)c(O)c1O)c1ccccc1O	T cruzi HTS 57
C[C@@H]1CN([C@H](C)CO)C(=O)Cc2cc(NC(=O)Nc3ccc(F)cc3)ccc2O[C@@H]1CN(C)Cc1ccc(C(=O)Nc2ccccc2N)cc1	T cruzi HTS 60
O=C(N/N=C/c1ccccc1Br)c1ccccc1O	none
COc1ccc(NC(=O)Nc2ccc3c(c2)CC(=O)N([C@@H](C)CO)C[C@@H](C)[C@@H](CN(C)Cc2ccc(C(=O)Nc4ccccc4N)cc2)O3)cc1	T cruzi HTS 60
C[C@@H]1CCCCO[C@@H](CN(C)Cc2ccc(C(F)(F)F)cc2)[C@@H](C)CN([C@H](C)CO)C(=O)c2cc(NC(=O)c3ccccc3)ccc2O1	T cruzi HTS 63
COc1ncccc1C(=O)Nc1ccc(F)cc1F	none (no result: T cruzi HTS, INS-1E ATP HTS)
C[C@@H]1CCCCO[C@@H](CN(C)Cc2ccccc2)[C@@H](C)CN([C@H](C)CO)C(=O)c2cc(NC(=O)Cc3ccccc3)ccc2O1	none
C[C@H]1CN([C@@H](C)CO)C(=O)Cc2cc(NC(=O)CCCCCC(=O)Nc3ccccc3N)ccc2O[C@H]1CN(C)C(=O)Nc1cccc2ccccc12	none
COc1ccc(S(=O)(=O)Nc2ccc3c(c2)C(=O)N([C@H](C)CO)C[C@H](C)[C@@H](CN(C)Cc2ccc(Oc4ccccc4)cc2)O3)cc1	YB-1 expr inh 14
C[C@@H]1CN([C@@H](C)CO)C(=O)Cc2cc(NC(=O)Nc3ccc(F)cc3)ccc2O[C@@H]1CN(C)Cc1ccc(Cl)c(Cl)c1	T cruzi HTS 67
CCCc1c(C(=O)OCC)c(C(=O)OCC)c2c(-c3ccccc3)nc(N3CCOCC3)nn12	YB-1 expr inh 3.2 (no result: T cruzi HTS, INS-1E ATP HTS)
CC(C)NC(=O)N(C)C[C@@H]1Oc2c(NC(=O)Nc3cccc4ccccc34)cccc2C(=O)N([C@@H](C)CO)C[C@@H]1C	none
C[C@@H]1CN([C@H](C)CO)C(=O)Cc2cc(NC(=O)Nc3ccc(F)cc3)ccc2O[C@@H]1CN(C)CC1CCCCC1	T cruzi HTS 67
CC(C)NC(=O)N(C)C[C@@H]1OCCCC[C@@H](C)Oc2ccc(NC(=O)Nc3ccc(C(F)(F)F)cc3)cc2C(=O)N([C@H](C)CO)C[C@@H]1C	none

Source: PubChem BioAssay (Broad Institute)
